How the values were obtained:
Coptotermes formosanus [1] = test: Insecticidal activity against Coptotermes formosanus assessed as mortality at 1000 ppm after 1 day by filter paper contact method relative to control; assay type: functional
Coptotermes formosanus [2] = test: Insecticidal activity against Coptotermes formosanus assessed as mortality at 1000 ppm after 5 days by filter paper contact method relative to control; assay type: functional
Coptotermes formosanus [3] = test: Insecticidal activity against Coptotermes formosanus assessed as mortality at 100 ppm after 1 day by filter paper contact method relative to control; assay type: functional
Coptotermes formosanus [4] = test: Insecticidal activity against Coptotermes formosanus assessed as mortality at 100 ppm after 5 days by filter paper contact method relative to control; assay type: functional
Coptotermes formosanus [5] = test: Insecticidal activity against Coptotermes formosanus assessed as mortality at 100 ppm after 2 days by filter paper contact method relative to control; assay type: functional
Coptotermes formosanus [6] = test: Insecticidal activity against Coptotermes formosanus assessed as mortality at 1000 ppm after 2 days by filter paper contact method relative to control; assay type: functional
Coptotermes formosanus [7] = test: Insecticidal activity against Coptotermes formosanus assessed as mortality at 100 ppm after 7 days by filter paper contact method relative to control; assay type: functional
Coptotermes formosanus [8] = test: Insecticidal activity against Coptotermes formosanus assessed as mortality at 1000 ppm after 7 days by filter paper contact method relative to control; assay type: functional
A549 [9] = test: Inhibition of IL-1-beta-induced ICAM1 protein expression in human A549 cells treated for 1 hr before IL1-beta challenge for 6 hrs; assay type: functional, cell-based
Outline: (§1)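 A549 cells at 3 × 10⁴/well pretreated with compound 1 h, then IL-1β at 0.25 ng/mL final for 6 h. Cells fixed in 1% paraformaldehyde and blocked with 1% BSA overnight. Mouse anti-human ICAM-1 and peroxidase anti-mouse IgG each 60 min at 37 °C. o-Phenylenediamine/H₂O₂ substrate (citrate pH 5.3), 20 min dark, A415. Expression normalised between IL-1β-treated and unstimulated wells. Triplicate.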

A549 [10] = test: Cytotoxicity against human A549 cells after 24 hrs by MTT assay; assay type: cell-based; conditions: A549, 24 h
Outline: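 A549 cells (RPMI 1640, 10% FCS, 50 µM 2-mercaptoethanol, antibiotics) incubated with test compound 24 h; MTT 500 µg/mL pulsed for final 4 h; formazan dissolved in 5% SDS overnight; absorbance 595 nm. Viability % = (sample − background)/(control − background) × 100. Triplicate cultures.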

A549 [11] = test: Inhibition of IL-1-beta-induced ICAM1 protein expression in human A549 cells at 1000 uM treated for 1 hr before IL1-beta challenge for 6 hrs relative to control; assay type: functional; outline: as §1
[12] = Cytotoxicity against human A549 cells after 24 hrs at 10 uM by MTT assay relative to control; assay type: cell-based; conditions: read-out: T/C
Outline: (§2)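 A549 lung carcinoma cells grown in RPMI 1640 with 10% fetal calf serum, 50 µM 2-mercaptoethanol and penicillin-streptomycin-neomycin. Cells incubated with or without compound for 24 h, with MTT (500 µg/mL) present for the last 4 h. Formazan solubilised overnight in 5% SDS, absorbance read at 595 nm. Viability (%) = (sample − background)/(control − background) × 100. Triplicate cultures, mean ± SD.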

A549 [13] = test: Inhibition of IL-1-beta-induced ICAM1 protein expression in human A549 cells at 32 uM treated for 1 hr before IL1-beta challenge for 6 hrs relative to control; assay type: functional; outline: as §1
[14] = Cytotoxicity against human A549 cells after 24 hrs at 320 uM by MTT assay relative to control; assay type: cell-based; conditions: read-out: T/C; outline: as §2
[15] = Cytotoxicity against human A549 cells after 24 hrs at 1000 uM by MTT assay relative to control; assay type: cell-based; conditions: read-out: T/C; outline: as §2
A549 [16] = test: Inhibition of IL-1-beta-induced ICAM1 protein expression in human A549 cells at 10 uM treated for 1 hr before IL1-beta challenge for 6 hrs relative to control; assay type: functional; outline: as §1
[17] = Cytotoxicity against human A549 cells after 24 hrs at 100 uM by MTT assay relative to control; assay type: cell-based; conditions: read-out: T/C; outline: as §2
[18] = Cytotoxicity against human A549 cells after 24 hrs at 32 uM by MTT assay relative to control; assay type: cell-based; conditions: read-out: T/C; outline: as §2
A549 [19] = test: Inhibition of IL-1-beta-induced ICAM1 protein expression in human A549 cells at 1 uM treated for 1 hr before IL1-beta challenge for 6 hrs relative to control; assay type: functional; outline: as §1
A549 [20] = test: Inhibition of IL-1-beta-induced ICAM1 protein expression in human A549 cells at 100 uM treated for 1 hr before IL1-beta challenge for 6 hrs relative to control; assay type: functional; outline: as §1
A549 [21] = test: Inhibition of IL-1-beta-induced ICAM1 protein expression in human A549 cells at 3.2 uM treated for 1 hr before IL1-beta challenge for 6 hrs relative to control; assay type: functional; outline: as §1
A549 [22] = test: Inhibition of IL-1-beta-induced ICAM1 protein expression in human A549 cells at 320 uM treated for 1 hr before IL1-beta challenge for 6 hrs relative to control; assay type: functional; outline: as §1
[23] = Cytotoxicity against human A549 cells after 24 hrs at 3.2 uM by MTT assay relative to control; assay type: cell-based; conditions: read-out: T/C; outline: as §2
[24] = Cytotoxicity against human A549 cells after 24 hrs at 1 uM by MTT assay relative to control; assay type: cell-based; conditions: read-out: T/C; outline: as §2

SMILES | Activity (Coptotermes formosanus [1]) [%] | Activity (Coptotermes formosanus [2]) [%] | Activity (Coptotermes formosanus [3]) [%] | Activity (Coptotermes formosanus [4]) [%] | Activity (Coptotermes formosanus [5]) [%] | Activity (Coptotermes formosanus [6]) [%] | IC50 (A549 [9]) [µM] | other results
C#C[C@@H]1CC[C@@]2(C)CCC(=O)[C@@H](C)[C@@H]2C1 | 0 | 100 | 0 | 0 | 0 | 93 |  | 
C#C[C@@H]1CC[C@@]2(C)C=CC(=O)[C@@H](C)[C@@H]2C1 | 80 | 100 | 0 | 43 | 0 | 97 |  | Activity (Coptotermes formosanus [7]): 100%; Activity (Coptotermes formosanus [8]): 100%
C#C[C@@H]1CC[C@@]2(C)C=CC(=O)C(=C)[C@@H]2C1 | 33 | 100 | 0 | 17 | 3 | 93 |  | 
C[C@@H]1C(=O)O[C@@H]2[C@H]1CC[C@@]1(C)CCC(=O)[C@@H](C)[C@H]21 |  |  |  |  |  |  | > 1000 | 
C=C1C(=O)O[C@H]2[C@H]3[C@H](C)C(=O)CC[C@]3(C)CC[C@@H]12 |  |  |  |  |  |  | 17 | 
C#C[C@@H]1CC[C@@]2(C)C=CC(=O)[C@@H](C)[C@H]2C1 [CHAMAECYNONE] | 27 | 100 | 0 | 27 | 0 | 97 |  | Activity (Coptotermes formosanus [7]): 87%; Activity (Coptotermes formosanus [8]): 100%
C=C1C(=O)C=C[C@]2(C)CC[C@H]3C(=C)C(=O)O[C@H]3[C@@H]12 [DEHYDROBRACHYLAENOLIDE] |  |  |  |  |  |  | 3 | IC50 (A549 [10]): 55 µM; T/C (A549 [11]): -3.3%; viability at 24 h, 10 µM [12]: 93.8%; Activity (A549 [9]): Dose-dependent effect; T/C (A549 [13]): 0.1%; viability at 24 h, 320 µM [14]: 28.6%; viability at 24 h, 1000 µM [15]: 11.8%; T/C (A549 [16]): 1.1%; viability at 24 h, 100 µM [17]: 29.3%; viability at 24 h, 32 µM [18]: 68.8%; T/C (A549 [19]): 75.5%; T/C (A549 [20]): -0.3%; T/C (A549 [21]): 44.4%; T/C (A549 [22]): -1.4%; viability at 24 h, 3.2 µM [23]: 90.8%; viability at 24 h, 1 µM [24]: 100%
C#C[C@@H]1CC[C@@]2(C)C=CC(=O)C(C)=C2C1 [DEHYDROCHAMAECYNONE] | 13 | 100 | 0 | 7 | 0 | 90 |  | 
C=C1C(=O)O[C@H]2[C@H]3[C@H](C)C(=O)C=C[C@]3(C)CC[C@@H]12 [TUBERIFERINE] |  |  |  |  |  |  | 7.4 | 

From ChEMBL document CHEMBL1159377, “Synthetic approach to exo-endo cross-conjugated cyclohexadienones and its application to the syntheses of dehydrobrachylaenolide, isodehydrochamaecynone, and trans-isodehydrochamaecynone” (J Nat Prod, 2003)
